Published values pooled from the literature.
Protocols differ between the studies behind these lines.
Cell line: A549
Observed: cell growth or viability

Structure (SMILES) | assay | conditions | IC50
O=C(N/N=C1\C(=O)N(Cc2ccccc2)c2ccc(F)cc21)c1cc2ccccc2[nH]1 |  |  | 1410 nM
CC[C@@]1(OC(=O)Cc2c(C)n(C(=O)c3ccc(Cl)cc3)c3ccc(OC)cc23)C(=O)OCc2c1cc1n(c2=O)Cc2cc3cc4c(cc3nc2-1)OCO4 | MTT |  | 263 nM
CC1=CC(=O)c2c(O)cccc2C1=O | SRB |  | 2820 nM
O=C(N/N=C1\C(=O)N(Cc2ccccc2)c2ccccc21)c1cc2ccccc2[nH]1 |  |  | 1060 nM
COc1ccc2c(c1)[nH]c1c(C)nccc12 | MTT | 72 h | 19400 nM
O=C(N/N=C1\C(=O)N(Cc2ccccc2)c2ccc(Br)cc21)c1cc2ccccc2[nH]1 |  |  | 650 nM
CC[C@@]1(OC(=O)C(C)c2ccc(CC(C)C)cc2)C(=O)OCc2c1cc1n(c2=O)Cc2cc3cc4c(cc3nc2-1)OCO4 (some centres unmarked) | MTT |  | > 5000 nM
COc1c2c(cc3c1OCO3)[C@]13C=C[C@H](OC)C[C@@H]1[N@](C2)C[C@H]3OC(=O)c1ccc2ccccc2c1 | WST-1 |  | > 10000 nM
CC[C@@]1(O)C(=O)OCc2c1cc1n(c2=O)Cc2cc3cc4c(cc3nc2-1)OCO4 | MTT | 72 h | 29 nM
O=C(N/N=C1\C(=O)N(Cc2ccccc2)c2ccc(Cl)cc21)c1cc2ccccc2[nH]1 | imaging | 48 h | 1380 nM
CC[C@@]1(OC(=O)C(C)c2cccc(C(=O)c3ccccc3)c2)C(=O)OCc2c1cc1n(c2=O)Cc2cc3cc4c(cc3nc2-1)OCO4 (some centres unmarked) | MTT |  | 289 nM
Nc1cc(Br)c(Br)cc1N |  | 72 h | 75000 nM
CC1=C(O)C(=O)C=C2C1=CC=C1[C@@]2(C)CC[C@@]2(C)[C@@H]3C[C@](C)(C(=O)OCCCn4cc(C=O)c5ccccc54)CC[C@]3(C)CC[C@]12C | MTT | 48 h | 7830 nM
Nc1cc(Cl)c(Cl)cc1N |  | 72 h | 120000 nM
COc1c2c(cc3c1OCO3)[C@]13C=C[C@H](OC)C[C@@H]1[N@](C2)C[C@H]3OC(=O)c1ccco1 | WST-1 |  | > 10000 nM
CSC(=NNC(=O)c1ccc(Cl)c(Cl)c1)SC | MTT | 5 days | 69000 nM
CC[C@H](C)[C@H](N)C(=O)O[C@]1(CC)C(=O)OCc2c1cc1n(c2=O)Cc2cc3cc4c(cc3nc2-1)OCO4 | MTT |  | 77 nM
CCCCCCCC(=O)SCC/C=C/[C@@H]1CC(=O)NCc2nc(cs2)C2=N[C@@](C)(CS2)C(=O)N[C@@H](C(C)C)C(=O)O1 | resazurin | 48 h | 3.8 nM
CC[C@@]1(OC(=O)CN)C(=O)OCc2c1cc1n(c2=O)Cc2cc3cc4c(cc3nc2-1)OCO4 | MTT |  | 29 nM
COc1ccc2c(c1)/C(=N/NC(=O)c1cc3ccccc3[nH]1)C(=O)N2Cc1ccccc1 |  |  | 640 nM
